About 710 (0.51%) of roughly 140,000 compounds were called active. The list comes from a sample in which actives are over-represented; it also holds similar structures and randomly drawn compounds. A number with no mark means an inactive call.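 Rule for the calls: active = inhibition above a set limit, 3 SD over the mean compound inhibition (cut at about 44% in these data); inactive = the rest.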

The nature of the assay: growth inhibitors of yeast BB579 in restrictive medium, primary screen, yeast lifespan-shortening project, S. cerevisiae (AID 804). The note with it: OD615, 48 h, at 10 µM, hits give high values. The procedure, abridged: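 test system = yeast BB579 (DeaD) | buffer or medium = restrictive CSMM-D medium | doses = single compound dose of 10 µM, 0.25% DMSO final | times = 4 h preincubation and 48 h exposure at 30 °C | technique = culture absorbance at 615 nm | benchmarks = amphotericin B 10 µg/mL, positive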
Usually inhibition stands for the relative decrease from the control value, in per cent. On to `COC(=O)c1ccccc1NC(=S)NC(=O)c1ccccc1F`, for which the inhibition is -31.5%.
The result for `S=C(NCc1ccc(Cl)cc1)NC12CC3CC(CC(C3)C1)C2` reads 50% (active); that for `COc1ccc([C@H]2[C@H](C(C)=O)N3N=Cc4ccccc4C3C23C(=O)OC(C)(C)OC3=O)cc1` (stereo partly specified), -14.6%; that for `O=c1c(Cl)c(NCc2ccc(F)cc2Cl)cnn1C12CC3CC(CC(C3)C1)C2`, -27.1%.
For the compound `O=C(Nc1ccc2ccccc2c1)/C(=C/c1cccc(Br)c1)NC(=O)c1ccco1`, the inhibition is -32.8%.
On to `O=C(CNCc1ccc(F)cc1)Nc1ccccc1-c1ccccc1`, for which the inhibition is -20.9%.
In the case of `CCOC(=O)C1=C(C)OC(N)=C(C#N)C1c1cncc(-c2ccc(F)cc2)c1` (stereo unspecified), the inhibition was -36.2%.
As to `Fc1ccc2c(c1)C(c1cccnc1)=NNC(c1cccs1)=N2`, the inhibition is -47.9%.
As for `COc1ccc2nc(SCc3ccccc3)nc(C)c2c1`, the inhibition is -34.5%.
The result for `CN1CCC(=NNC(=O)c2ccc(N(Cc3ccc(Cl)cc3)S(C)(=O)=O)cc2)CC1` reads -8.48%.
Consider `COc1ccc(CCNC(=O)CSc2nc(-c3ccc(OC)c(OC)c3)ccc2C#N)cc1`, for which the inhibition is -21.2%.
Take `Cc1ccc(NC(=O)c2sc3nc(N)c(C#N)cc3c2N)cc1`: the inhibition is -23.2%.
`CN(c1nc2ccccc2n2c(-c3ccco3)nnc12)S(=O)(=O)c1ccccc1`: the inhibition was -17.9%.
In the case of `Cc1c(C=O)c2ccccn2c1C(=O)c1ccncc1`, the inhibition was 43.9% (active).
For the compound `COc1cccc(/C=N\NC(=O)C2=NNC(=O)C2C)c1O` (stereo unspecified), the inhibition is 1.19%.
Take `O=C(Cc1coc2ccc3ccccc3c12)NCc1cccs1`: the inhibition was -8.63%.
In the case of `CCOC(=O)c1ccccc1C(=O)N1CCOCCOCCOCC1`, the inhibition was -13.3%.
With `NC1=C([N+](=O)[O-])C(c2ccccc2)C2=C(CCCC2=O)O1` (stereo unspecified), the inhibition was -44.3%.
Turning to `CCc1cc(C(N)=O)c(NC(=O)c2ccc(OC)cc2)s1`, the inhibition was 13.8%.
Next, `Oc1c(CN2CCN(c3ccc(F)cc3)CC2)cc(Cl)c2cccnc12`: 99.3% (active).
The result for `O=c1[nH]n(-c2cccc(Cl)c2)c2ncccc12` reads -63.7%; that for `CCc1c(C)sc(NC(=O)/C=C/c2ccc3c(c2)OCO3)c1C(=O)OC`, -27.2%; that for `C#CCCCc1nc2ccccc2c(=O)n1N`, -33.7%.
Consider `CCOc1ccc(/C=N/NC(=O)C(C)Sc2ccccn2)cc1OCC` (stereo unspecified), for which the inhibition was -33.6%.
With `CCc1ccc2c(c1)C1(NN=C(c3ccccc3)S1)C(=O)N2` (stereo unspecified), the inhibition was 94.7% (active).
Regarding `CCc1cccc(CC)c1NC(=S)NCc1ccc2[nH]c(C)cc2c1`, the inhibition is 54.3% (active).
`COc1cc(OC)c(C(=O)Nc2ccccc2-c2ccccc2)cc1OC`: the inhibition is -28.8%.
Take `OC(CNCC1CCCO1)Cn1c2ccc(Br)cc2c2cc(Br)ccc21` (stereo unspecified): the inhibition is 98.7% (active).
Turning to `COC(=O)Cc1ccc(NC(=S)NCc2ccc(Cl)cc2)cc1`, the inhibition is -19.1%.
For the compound `O=C1c2cccc3cc(Br)cc(c23)C(=O)N1Nc1ccccc1`, the inhibition was -67.3%.
Take `Cc1ccc(-c2nn(-c3ccccc3)cc2C(=O)Nc2cccc(S(=O)(=O)N3CCOCC3)c2)cc1`: the inhibition is -29%.
As to `Nc1c(C(=O)NCc2ccccc2)nnn1Cc1cccc(Cl)c1`, the inhibition is -3.98%.
Turning to `O=C1C=C(c2ccc(Cl)cc2)C(=O)N1Nc1ccccc1`, the inhibition was 98.1% (active).
Turning to `CCOC(=O)c1cc2c(nc1NC(=S)Nc1ccccc1)CC(C)(CC)OC2` (stereo unspecified), the inhibition was 0.93%.
In the case of `CC(C)n1c(O)c(N=Nc2ccccn2)c2ccccc21`, the inhibition is -16.1%.
Turning to `N#C/C(=C(/O)COC(=O)COc1ccc(Cl)cc1)c1nc2ccccc2[nH]1`, the inhibition is -22.6%.
On to `Cc1ccc(N2C(=O)C(NC(=O)c3c(F)cccc3F)(C(F)(F)F)C3=C2CC(C)(C)CC3=O)cc1` (stereo unspecified), for which the inhibition was -1.52%.
Turning to `Cc1ccc(CCC(=O)Nc2ncc(Cc3cc(Cl)ccc3Cl)s2)o1`, the inhibition is -66.6%.
For the compound `COc1ccc(/C=C/C(=O)c2ccc(OC)cc2O)cc1`, the inhibition was -54.2%.
`COc1cccc(NC(=S)NC(=O)c2c(Cl)c(C)nn2C)c1`: the inhibition is -62.5%.
Next, `N#C/C(=C\c1ccccc1C(F)(F)F)C(=O)Nc1ccccc1F`: 4.84%; `CCCc1ccc(OCC(=O)NNC(=S)NC(=O)c2ccco2)cc1`: 98.5% (active).
On to `CC1(C)CC(=O)C(N=Nc2ccc(S(=O)(=O)N3CCCCCC3)cc2)=C(O)C1`, for which the inhibition was -5.4%.
Take `COc1cccc(N(C(=O)C2COc3ccccc3O2)C(C(=O)NC2CCCCC2)c2ccc(O)cc2)c1` (stereo unspecified): the inhibition is -6.16%.
The result for `Nc1nc(SCC(=O)NN(c2ccccc2)c2ccccc2)n[nH]1` reads -6.56%.
On to `CNC(=O)c1cc2c(ccc3ccccc32)oc1=N`, for which the inhibition was 87% (active).
For the compound `Cc1ccc(OCC(=O)Nc2ccccc2Sc2ccc(Cl)cc2)c([N+](=O)[O-])n1`, the inhibition is -29.5%.
As for `COC(=O)C1=C(C)N(C)C(=S)NC1c1ccccc1` (stereo unspecified), the inhibition was 8.95%.
Next, `CN(Cc1ccccc1)C(=O)COC(=O)c1ccccc1Nc1ccccc1`: -8.71%.
On to `CC(C)C(=O)Nc1ccc2c3c(cccc13)CC2`, for which the inhibition is -41.5%.
Turning to `COc1ccc(NC(=S)NCc2cccs2)c(OC)c1`, the inhibition is -22.6%.
The result for `CCCCC1N2CC3([N+](=O)[O-])CN1CC([N+](=O)[O-])(C2)C3(C)C` (stereo unspecified) reads -27.8%; that for `CC(=O)NC1=NN(C(C)=O)C(C)(c2ccc(C)cc2)S1` (stereo unspecified), -33.1%.
The result for `Cc1ccc(SCCC(=O)NC(C(C)C)C(C)C)cc1` reads -7.21%; that for `O=C(Nc1nnc(C2CC2)s1)c1ccccn1`, 62% (active).
For the compound `O=C(Nc1ncccn1)c1cccs1`, the inhibition is -21.9%.
Next, `O=C(Nc1ccc([N+](=O)[O-])cc1)C1(c2ccccc2)CCOCC1`: -16.4%.
The result for `O=C(COC(=O)/C=C/c1cccc(Cl)c1)NCCc1ccccc1` reads -16.6%; that for `COc1ccc(C(=O)NC(=S)NNC(=O)CCc2ccccc2)cc1`, -10.9%.
As for `Cc1ccc(S(=O)(=O)N(C)C)cc1NC(=O)/C=C/c1cccs1`, the inhibition was -48%.
`CC(C)(C)C1CCC(=NNC(=O)c2cc(-c3ccccc3)n[nH]2)CC1` (stereo unspecified): the inhibition is -16.9%.
On to `Cc1csc(=Nc2ccccc2)n1CCO`, for which the inhibition was -3.94%.
`CC1CN/C(=C\C(=O)c2ccc(Br)cc2)C(=O)N1` (stereo unspecified): the inhibition is -42.4%.
Turning to `CCn1c(C(C)NC(=O)c2ccc(C)cc2)n[nH]c1=S` (stereo unspecified), the inhibition is -50.9%.
Next, `Cc1cc2oc(=O)cc(CN3CCN(S(=O)(=O)c4cccs4)CC3)c2cc1C(C)C`: -20.6%; `NC(N)=N/N=C/c1ccc(OCc2ccc(Cl)cc2Cl)cc1`: 99.3% (active); `O=C1NC(c2ccccc2)=NC1(Nc1ccccn1)C(F)(F)F` (stereo unspecified): -3.11%.
`Cc1nn(C)c(C(=O)NNC(=S)NC2CCCCC2)c1Cl`: the inhibition is -11.7%.
`Cc1ccc(CNC(=O)Cn2c(=O)c3sccc3n(Cc3cccc([N+](=O)[O-])c3)c2=O)cc1`: the inhibition is -44.2%.
On to `COc1cccc(/C=N/Nc2ncc(C(F)(F)F)cc2Cl)c1O`, for which the inhibition was 64.1% (active).
Take `Cc1nc(Cl)c2oc3ccccc3c2n1`: the inhibition was 59.5% (active).
For `CCN=C1S/C(=C\c2cc(Br)ccc2OCC(=O)OCC)C(=O)N1CC`, the inhibition was -14.3%.
For the compound `COc1ccc(-n2nnnc2-c2nc3ccccc3s2)cc1`, the inhibition was -33.6%.
Turning to `Cn1c(=O)c(C(=O)Nc2ncccn2)c(O)c2ccccc21`, the inhibition is 68.5% (active).
With `Cc1nc2sc(C(=O)c3ccccc3)c(N)c2c2c1CCCC2`, the inhibition is 8.75%.
The result for `CCSc1nc(C)nc2c1oc1ccccc12` reads -45.9%; that for `Cc1cc(Br)ccc1NC(=O)C1CCCO1` (stereo unspecified), -21.5%.
On to `O=C(Cc1c[nH]c2ccccc12)N/N=C/c1cccc(F)c1`, for which the inhibition is -39.1%.
Next, `Cc1ccc(OC(=O)CCC(=O)Nc2ccc(Br)cc2)cc1`: 3.42%; `Oc1c(Cl)cc(Cl)c(Cl)c1Cc1c(O)c(Cl)cc(Cl)c1Cl`: 71.3% (active).
`COc1ccc(/C=C/C(=O)c2cc(Br)ccc(=O)c2O)cc1`: the inhibition is 96% (active).
On to `CC(C)(C)c1ccc(/C=C/C(=O)Nc2ncccn2)cc1`, for which the inhibition was -6.47%.
On to `O=C(O)c1ccc(/C=N/NC(=O)c2ccc(Br)cc2)cc1`, for which the inhibition was -28.3%.
Regarding `COc1ccccc1CNC(=O)CN1CCC(n2cnc3cc(F)ccc32)CC1`, the inhibition was -21.9%.
With `CCCc1cc(-c2nc(-c3ccc(C)cc3)cs2)ccn1`, the inhibition is 6.88%.
In the case of `Cc1cccc(OCC(=O)NC(=S)Nc2ccccc2N2CCOCC2)c1`, the inhibition was -49.4%.
Turning to `CCCCCCCC[n+]1cccc(C(=O)N2c3c(nc(N)[nH]c3=O)NC(C)C2C)c1` (stereo unspecified), the inhibition was -5.07%.
For the compound `CC(Sc1cccc[n+]1[O-])C(=O)Nc1cccc(S(=O)(=O)N2CCOCC2)c1` (stereo unspecified), the inhibition is 95.2% (active).
Next, `Cc1cc(OCCCC(=O)NCCN2C(=O)S/C(=C\c3cccnc3)C2=O)ccc1Cl`: -3.48%; `CC(=O)N1C(C)c2ccccc2C(C)(C)CC12CCCCC2` (stereo unspecified): -16.3%.
Next, `O=C(Nc1ccccc1)OCc1cc(-c2ccc(Cl)cc2)on1`: -39.2%.

For the origin of these results see PubChem BioAssay AID804 (SRMLSC, 2007).
